# High-throughput results (PubChem)
# A selection: hits, their analogues and other compounds. The true share with any hit is near 2.5%.
# SENP1 inh = SENP1 (human) catalytic domain inhibition. inhibition, % at 10 µM. 360,000 tested, 0.21% active. recombinant SENP1 catalytic domain, CyPet-SUMO1-YPet FRET cleavage;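 active means inhibition at least 30% at 10 µM, raw YFP signal under a set limit, fluorescence ratio 0.5 to 1.5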
#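 system = hSENP1 catalytic domain, recombinant | reagent = SFCypet-SUMO1-SFYpet substrate at 25 nM | doses = one dose per compound, 10 µM, 0.5% DMSO | incubation = enzyme reaction for 50 min at room temperature, dark | measured by = FRET, CFP and YFP emission | controls = no-enzyme low, enzyme-DMSO high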
# SENP6 inh = blocks the human protease SENP6 | inhibition, % at 10 µM | Recombinant SENP6 catalytic domain, aminoluciferin luminescence | AID 2599 | 330,000 tested, 1.8% active;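 active means inhibition above about 50% at the single tested dose, limit read from the data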
# SENP8 block-1 = SENP8 (human) protease inhibition; Q96LD8; recombinant SENP8, Nedd8 substrate fluorescence; inhibition, % at 20 µM; 360,000 tested, 0.64% active; AID 602440; in the data active means inhibition mostly above about 40%, no sharp cut-off; inactive means mostly below about 27%
# SENP8 block-2 = SENP8 protease inhibition; Q96LD8; purified SENP8, Z-RLRGG-aminoluciferin cleavage, luminescence; inhibition, % at 10 µM; 330,000 tested, 1.2% active; in the data active means inhibition above about 50%
# SENP7 inh = SENP7 protease inhibition; recombinant SENP7, Z-RLRGG-aminoluciferin luminescence, 40 min; inhibition, % at 5 µM; 330,000 tested, 1.5% active;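 active means inhibition above about 50% at the single test dose, limit read from the data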
# Target sequence (Q9BQF6 706-1050 limits assumed): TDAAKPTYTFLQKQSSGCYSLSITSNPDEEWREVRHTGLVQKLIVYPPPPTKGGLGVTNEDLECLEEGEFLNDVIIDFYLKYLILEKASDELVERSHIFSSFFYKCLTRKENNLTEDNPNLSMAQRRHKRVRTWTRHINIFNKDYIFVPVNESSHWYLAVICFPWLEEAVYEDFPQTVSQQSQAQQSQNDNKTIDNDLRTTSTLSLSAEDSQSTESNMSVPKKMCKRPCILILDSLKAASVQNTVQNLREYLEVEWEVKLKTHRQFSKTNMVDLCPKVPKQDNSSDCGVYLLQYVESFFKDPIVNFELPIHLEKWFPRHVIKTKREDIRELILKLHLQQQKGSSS
# SENP8 conf = human SENP8 inhibition, confirmed | shares compounds with SENP7 inh | Recombinant SENP8, Z-RLRGG-aminoluciferin luminescence, 60 min | 6,200 tested, 40% active | inhibition, % at 12.5 µM | AID 488912;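 active means mean inhibition across replicates above about 50%, limit read from the data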
# SENP6 confirm = confirmation of human SENP6 protease inhibitors; shares compounds with SENP7 inh; recombinant SENP6, Z-RLRGG-aminoluciferin luminescence; inhibition, % at 12.5 µM; 6,200 tested, 58% active
# SENP7 conf = human SENP7 inhibition, confirmed. shares compounds with SENP7 inh. recombinant SENP7, Z-RLRGG-aminoluciferin luminescence, 40 min. inhibition, % at 12.5 µM. 6,200 tested, 69% active
# Casp3 select = caspase-3 inhibition (SENP selectivity assay) | shares compounds with SENP7 inh | purified caspase-3, Z-DEVD-aminoluciferin luminescence, 60 min | inhibition, % at 12.5 µM | 6,200 tested, 60% active;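 active means mean inhibition above about 50%, limit read from the data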
# Target sequence (P42574 28-227 limits assumed): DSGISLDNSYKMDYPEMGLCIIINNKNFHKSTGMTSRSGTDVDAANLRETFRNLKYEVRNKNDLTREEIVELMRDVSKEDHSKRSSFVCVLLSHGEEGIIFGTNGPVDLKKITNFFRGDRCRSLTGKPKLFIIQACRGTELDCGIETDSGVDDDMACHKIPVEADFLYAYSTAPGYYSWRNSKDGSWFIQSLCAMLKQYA
# Luc interf = luminescence interference (SENP counter-screen); 6,200 tested, 39% active; Pre-incubated SENP8/Z-RLRGG-aminoluciferin, luciferase luminescence interference; inhibition, % at 12.5 µM; shares compounds with SENP7 inh;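 active means mean inhibition above about 50% when retested at one dose, limit read from the data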
# A number is an active result; i = inactive; nt = no result shown.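 How the source made its calls, unless noted: active means mean inhibition above about 50% in the one-dose retest (limit read from the data); inactive means the rest.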
SMILES,SENP1 inh,SENP6 inh,SENP8 block-1,SENP8 block-2,SENP7 inh,SENP8 conf,SENP6 confirm,SENP7 conf,Casp3 select,Luc interf
Cc1cccc(Nc2nc(-c3ccc(F)cc3)cs2)n1,i,95.6,i,84.3,84.6,i,81.3,96.9,55.7,i
N#Cc1cnc2sc3ccccc3n2c1=N,i,94.2,i,92.7,78.9,94.6,96.0,100.3,96.6,93.9
Cc1ccccc1NC(=O)Nc1ccccc1C(N)=O,i,i,i,i,i,nt,nt,nt,nt,nt
CCN1CCN(c2ccc(S(=O)(=O)N3CCCCC3)cc2NC(=O)COc2ccc(F)cc2Cl)CC1,i,i,i,i,i,nt,nt,nt,nt,nt
COc1ccccc1OCCNC(=O)CN1C(=O)NC2(CCCC2)C1=O,i,i,i,i,i,nt,nt,nt,nt,nt
O=C(O)c1ccc(-c2nnc(-c3ccccc3)o2)cc1,i,99,i,95,98,i,97,101,96,81
CCn1c(SCC(=O)Nc2cccc(OC)c2)nc2c(c1=O)SCC2,i,i,i,i,i,nt,nt,nt,nt,nt
Cn1nc(C(=O)Nc2ccc3c(c2)OCCO3)cc1C(=O)O,i,56,i,i,66,56,54,86,85,64
COc1ccc(/C=C/C(=O)NCC(=O)N/N=C/c2cc(Br)ccc2OC)cc1,i,i,i,i,84.1,i,i,i,i,i
COc1ccc(-c2ccc3sc4ccccc4c(=O)c3c2)cn1,i,95.4,i,i,100.5,i,i,i,74.3,i
O=C(Nc1nnc(-c2ccccc2)s1)c1ccccc1O,i,80.0,i,84.5,63.3,i,i,i,i,i
CCC(CC)C(=O)N(C)c1c(C)nc2c(OCCOc3ccccc3)cccn12,i,nt,i,nt,nt,nt,nt,nt,nt,nt
O=c1[nH]c(=S)[nH]c2c1[C@H](CCc1cccc(Cl)c1)O[C@H](C1CC1)C2,i,nt,i,nt,nt,nt,nt,nt,nt,nt
c1ccc(-c2cn3nc4c(nc3n2)CCCC4)cc1,i,50.2,i,i,i,86.2,94.3,96.1,93.9,i
CCCCN(C=O)c1c(CC)nc2c(OCCOc3ccccc3)cccn12,i,nt,i,nt,nt,nt,nt,nt,nt,nt
CCOc1cc(/C=C2\N=C(SCC)SC2=O)cc([N+](=O)[O-])c1OC(C)=O,i,i,i,i,i,nt,nt,nt,nt,nt
CC(=O)Nc1ccc2nc(NC(=O)c3ccco3)sc2c1,i,68,i,i,66,57,54,86,84,i
Cc1cc(C(=O)Nc2ccc3ccccc3c2)c(C)o1,i,84.3,i,73.3,68.7,84.5,84.3,96.5,65.8,67.6
COc1ccc(C(=O)CCc2ccccc2)c(O)c1,i,i,i,i,i,nt,nt,nt,nt,nt
CCOc1ccccc1Nc1nc(-c2sc(NC(=O)c3cccc(Cl)c3)nc2C)cs1,i,84,i,68,77,i,i,i,i,i
Cc1ccccc1C(=O)Nc1ccc(Cl)cn1,i,56,i,i,51,i,i,73,74,i
CN1CCN(C2=C(NS(=O)(=O)c3cccs3)C(=O)c3ccccc3C2=O)CC1,i,i,i,i,i,nt,nt,nt,nt,nt
Cc1cnc(NC(=O)C2(c3ccccc3)CC2)s1,i,nt,i,nt,nt,nt,nt,nt,nt,nt
O=C(/C=C/c1ccccc1)Nc1sc2c(c1C(=O)O)CCC2,i,i,i,69,i,i,74,90,73,81
O=C1/C(=C\c2ccco2)SC(=S)N1c1ccccc1,i,i,i,i,i,nt,nt,nt,nt,nt
SMILES,SENP1 inh,SENP6 inh,SENP8 block-1,SENP8 block-2,SENP7 inh,SENP8 conf,SENP6 confirm,SENP7 conf,Casp3 select,Luc interf
CSc1nc2sc3c(c2c(=O)n1C)CCC(C)C3 (stereo not drawn),i,63,i,i,50,i,i,i,i,i
Cc1noc(-c2ccc(C(F)(F)F)cc2)c1NC(=O)Nc1ccc(Cl)cc1,i,i,i,i,i,nt,nt,nt,nt,nt
Cc1cccc(NC(=O)CN2C(=O)S/C(=C\c3ccc(O)c([N+](=O)[O-])c3)C2=O)c1,i,50.6,i,i,i,i,i,i,i,i
Nc1ccc(-c2nc3ccc([N+](=O)[O-])cc3[nH]2)cc1,49,50,i,i,i,i,i,73,i,i
Cc1cccc(S(=O)(=O)NC(=O)C2(C)CCN2C(=O)c2cccc(F)c2)c1 (stereo not drawn),i,nt,i,nt,nt,nt,nt,nt,nt,nt
Cc1cccc(/C=C/c2nc3ccccc3c(=O)[nH]2)c1,i,86.7,i,74.9,97.4,i,68.4,i,78.9,i
N/C(=N\OC(=O)c1cccc2ccccc12)c1ccccn1,i,80,i,69,77,81,79,94,79,84
COc1ccc(/C=N/Nc2nncc3ccccc23)cc1,i,98.9,i,96.6,96.9,97.2,100.5,103.9,98.8,98.8
O=C(Nc1ccc(-c2nc3cccnc3s2)cc1)c1ccco1,i,93.2,i,85.8,89.5,74.9,91.3,98.9,79.3,i
CC(C)(CC(=O)c1ccccc1)CC(=O)c1ccccc1,i,nt,i,nt,nt,nt,nt,nt,nt,nt
Cc1cc(C)nc(N2CCC(C(=O)NNC(=O)c3ccc(Cl)cc3)CC2)n1,i,i,i,i,i,nt,nt,nt,nt,nt
O=C(CNC(=O)c1cc(Cl)cc([N+](=O)[O-])c1)NC1CC1,i,i,i,i,i,nt,nt,nt,nt,nt
COc1ccc(Cc2nc3ccc(C(=O)NC(C)c4cn(C)nc4C)cc3o2)cc1 (stereo not drawn),i,i,i,i,i,nt,nt,nt,nt,nt
COc1cc2sc3ccc(-c4ccc(CN5CCOCC5)cc4)cc3c(=O)c2cc1OC,i,i,i,i,i,nt,nt,nt,nt,nt
O=C(Nc1ccc(C(=O)O)cc1)Nc1ccc(F)cc1F,i,83,i,69,77,77,73,93,91,76
CCCc1cc(C(=O)Nc2cc(C)ccc2O)no1,i,61,i,67,i,i,56,87,72,i
Cn1nccc1C(=O)Nc1ccc2c(c1)OCCO2,i,81,i,55,71,58,58,88,88,65
O=C(CSc1nnnn1-c1ccccc1)N1CCc2ccccc2C1,i,i,i,i,i,nt,nt,nt,nt,nt
COc1cc(OC)c(OC)cc1/C=C1\CCC(C2CCCC2)C1=O (stereo not drawn),i,i,i,i,i,nt,nt,nt,nt,nt
N#Cc1cccc(C(Br)S(=O)(=O)c2ccccc2)c1 (stereo not drawn),i,nt,i,nt,nt,nt,nt,nt,nt,nt
CCCn1c2ccccc2c2cnn(CC(=O)N3CCN(C4CCCCC4)CC3)c(=O)c21,i,i,i,i,i,nt,nt,nt,nt,nt
Cc1[nH]n(-c2ccccc2)c(=O)c1N=Nc1cccc(C(=O)O)c1,i,56,49,i,i,i,i,59,i,i
